# Results from different studies.
# Each line is one published result; the experiments were not run side by side.
# MAOB: Amine oxidase [flavin-containing] B (MAOB, Homo sapiens, UniProt P27338)
# CTSV: Cathepsin L2 (CTSV, Homo sapiens, UniProt O60911)
# EDNRB: Endothelin receptor type B (EDNRB, Homo sapiens, UniProt P24530)
Structure (SMILES),target,test,system,conditions,inhibition
CN1CCN(CCCOc2ccc3occc(=O)c3c2)CC1,MAOB,"enzyme activity, inhibitor, fluorescence",,10 µM,20%
COCc1c(-c2cc3cc(C)cc(OC)c3s2)c2c(N)ncnn2c1CN1CCNC(=O)C1,MAOB,"enzyme activity, inhibitor",,10 µM,5%
CC(C)C[C@H](NC(=O)[C@H]1O[C@@H]1C(=O)O)C(=O)NCCCCN=C(N)N,CTSV,"enzyme activity, inhibitor",,5 nM,17%
CN(CCN1CCC(OC(=O)Nc2ccccc2-c2ccccc2)CC1)C(=O)c1ccc(CN2CCC(C(N)=O)CC2)cc1,EDNRB,"ligand displacement, radioligand",,1 µM,11%
Cc1ccc(OP(=O)(Oc2ccc(C)cc2)Oc2ccc(C)cc2)cc1,"Cholinesterase (Bche, Mus musculus, UniProt Q03311)","enzyme activity, inhibitor",mouse,"oral, 240 mg/kg",20%
COc1cc(Nc2ncc(F)c(Nc3ccc4c(n3)NC(=O)C(C)(C)O4)n2)cc(OC)c1OC,"Phosphatidylinositol 3-kinase C2 domain-containing subunit gamma (PIK3C2G, Homo sapiens, UniProt O75747)","binding, competition with immobilised ligand",,10 µM,48%
O=c1ccoc2ccc(OCCCCN3CCCCC3)cc12,MAOB,"enzyme activity, inhibitor, fluorescence",,10 µM,63%
CCOC(=O)c1ccc(OC(=O)CCCCCNC(=N)N)cc1,CTSV,"enzyme activity, inhibitor",,10 µM,3%
O=C(Nc1cccnn1)N1CCN([C@@H]2CCOc3cc(C(F)(F)F)ccc32)CC1,"Matrix metalloproteinase-9 (MMP9, Homo sapiens, UniProt P14780)","enzyme activity, inhibitor",,20 µM,8%
N=C(N)c1ccc2cc(OC(=O)c3ccc(N=C(N)N)cc3)ccc2c1,"TNFAIP3 (Homo sapiens, UniProt P21580)","enzyme activity, inhibitor",,10 µM,13%
c1ccc(C(NCCNC(c2ccccc2)c2ccccc2)c2ccccc2)cc1,MAOB,"enzyme activity, inhibitor",,10 µM,5%
COc1ccc(S(=O)(=O)N2CCCCC2)cc1C,EDNRB,"ligand displacement, radioligand",,10 µM,< 30%
COc1ccc(S(=O)(=O)N(CC(=O)NO)CC(C)C)cc1,"Matrix metalloproteinase-9 (MMP9, Homo sapiens, UniProt P14780, Q279R)","enzyme activity, inhibitor",,1 nM,27%
C[C@@H]1CCCN1CCCCOc1ccc2occc(=O)c2c1,MAOB,"enzyme activity, inhibitor, fluorescence",,10 µM,28%
